≈ marks a conversion by molar mass, not a printed value.
What was measured:
Staphylococcus aureus = experiment: Antimicrobial activity against Staphylococcus aureus after 24 hrs by tube dilution method; type: functional
Bacillus subtilis = experiment: Antimicrobial activity against Bacillus subtilis after 24 hrs by tube dilution method; type: functional
Procedure, shortened: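 Serial dilutions in double-strength nutrient broth (I.P.) with ciprofloxacin as reference, tube dilution, incubated 37 °C for 24 h. MIC is the lowest concentration that inhibited growth.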

Escherichia coli = experiment: Antimicrobial activity against Escherichia coli after 24 hrs by tube dilution method; type: functional
Candida albicans = experiment: Antimicrobial activity against Candida albicans after 48 hrs by tube dilution method; type: functional
Aspergillus niger = experiment: Antimicrobial activity against Aspergillus niger after 7 days by tube dilution method; type: functional; conditions: 168 h
[1] = Cytotoxicity against cat CRFK cells assessed as cell viability by MTS assay; type: cell-based, Felis catus; conditions: crfk
Procedure, shortened: (§1)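 Uninfected cultures were run in parallel with the antiviral assays. Viability was read by colorimetric formazan MTS assay.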

Felid alphaherpesvirus 1 = experiment: Antiviral activity against Feline herpesvirus 1 infected in cat CRFK cells assessed as inhibition of virus induced cytopathicity after 2 to 4 days by MTS assay; type: functional, organism-based; conditions: Felid alphaherpesvirus 1, CRFK
Feline coronavirus = experiment: Antiviral activity against Feline coronavirus infected in cat CRFK cells assessed as inhibition of virus induced cytopathicity after 2 to 4 days by MTS assay; type: functional, organism-based; conditions: Alphacoronavirus 1, CRFK
[2] = Cytotoxicity against human HEL cells assessed as altered cell morphology; type: cell-based
Procedure, shortened: (§2)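 Uninfected cell cultures run alongside the antiviral assays, exposed to serial compound dilutions and incubated at 37 °C for 2–4 days. Toxicity was scored microscopically and reported as the minimum cytotoxic concentration (MCC), the lowest concentration causing a detectable change in normal cell morphology.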

Human alphaherpesvirus 1 [3] = experiment: Antiviral activity against Herpes simplex virus 1 KOS infected in HEL cells assessed as inhibition of virus induced cytopathicity after 2 to 4 days by MTS assay; type: functional, organism-based; conditions: Human alphaherpesvirus 1, KOS
Human alphaherpesvirus 2 = experiment: Antiviral activity against Herpes simplex virus 2 G infected in HEL cells assessed as inhibition of virus induced cytopathicity after 2 to 4 days by MTS assay; type: functional, organism-based; conditions: Human alphaherpesvirus 2, strain G
Vaccinia virus = experiment: Antiviral activity against Vaccinia virus infected in HEL cells assessed as inhibition of virus induced cytopathicity after 2 to 4 days by MTS assay; type: functional, organism-based; conditions: Orthopoxvirus vaccinia
[4] = tested on: Vesicular stomatitis virus; experiment: Antiviral activity against Vesicular stomatitis virus infected in HEL cells assessed as inhibition of virus induced cytopathicity after 2 to 4 days by MTS assay; type: functional, organism-based
Human alphaherpesvirus 1 [5] = experiment: Antiviral activity against thymidine kinase deficient acyclovir-resistant Herpes simplex virus 1 KOS infected in HEL cells assessed as inhibition of virus induced cytopathicity after 2 to 4 days by MTS assay; type: functional, organism-based; conditions: Human alphaherpesvirus 1, KOS
HeLa = experiment: Cytotoxicity against human HeLa cells assessed as cell viability by MTS assay; type: cell-based; conditions: hela; procedure, shortened: as §1
[6] = Cytotoxicity against human HeLa cells assessed as altered cell morphology; type: cell-based; procedure, shortened: as §2
[7] = tested on: Vesicular stomatitis virus; experiment: Antiviral activity against Vesicular stomatitis virus infected in human HeLa cells assessed as inhibition of virus induced cytopathicity by visual scoring of CPE; type: functional, organism-based
[8] = tested on: Vesicular stomatitis virus; experiment: Antiviral activity against Vesicular stomatitis virus infected in human HeLa cells assessed as inhibition of virus induced cytopathicity after 2 to 4 days by MTS assay; type: functional, organism-based
Coxsackievirus B4 [9] = experiment: Antiviral activity against coxsackievirus B4 infected in human HeLa cells assessed as inhibition of virus induced cytopathicity by visual scoring of CPE; type: functional, organism-based; conditions: Enterovirus B
Coxsackievirus B4 [10] = experiment: Antiviral activity against coxsackievirus B4 infected in human HeLa cells assessed as inhibition of virus induced cytopathicity after 2 to 4 days by MTS assay; type: functional, organism-based; conditions: Enterovirus B
[11] = tested on: Respiratory syncytial virus; experiment: Antiviral activity against Respiratory syncytial virus infected in human HeLa cells assessed as inhibition of virus induced cytopathicity by visual scoring of CPE; type: functional, organism-based
[12] = tested on: Respiratory syncytial virus; experiment: Antiviral activity against Respiratory syncytial virus infected in human HeLa cells assessed as inhibition of virus induced cytopathicity after 2 to 4 days by MTS assay; type: functional, organism-based
MDCK = experiment: Cytotoxicity against MDCK cells assessed as cell viability by MTS assay; type: cell-based, Canis lupus familiaris; conditions: dog, mdck; procedure, shortened: as §1
[13] = Cytotoxicity against MDCK cells assessed as altered cell morphology; type: cell-based, Canis lupus familiaris; conditions: dog; procedure, shortened: as §2
Influenza A virus [14] = experiment: Antiviral activity against Influenza A H3N2 virus subtype infected in MDCK cells assessed as inhibition of virus induced cytopathicity by visual scoring of CPE; type: functional, organism-based
Influenza A virus [15] = experiment: Antiviral activity against Influenza A H3N2 virus subtype infected in MDCK cells assessed as inhibition of virus induced cytopathicity after 2 to 4 days by MTS assay; type: functional, organism-based
Influenza B virus [16] = experiment: Antiviral activity against Influenza B virus infected in MDCK cells assessed as inhibition of virus induced cytopathicity by visual scoring of CPE; type: functional, organism-based
Influenza B virus [17] = experiment: Antiviral activity against Influenza B virus infected in MDCK cells assessed as inhibition of virus induced cytopathicity after 2 to 4 days by MTS assay; type: functional, organism-based
[18] = Cytotoxicity against african green monkey Vero cells assessed as altered cell morphology; type: cell-based; conditions: chlorocebus sabaeus; procedure, shortened: as §2
Human respirovirus 3 = experiment: Antiviral activity against parainfluenza-3 virus infected in african green monkey Vero cells assessed as inhibition of virus induced cytopathicity after 2 to 4 days by MTS assay; type: functional, organism-based; conditions: Human respirovirus 3, Vero
[19] = tested on: Mammalian orthoreovirus 1; experiment: Antiviral activity against Reovirus 1 virus infected in african green monkey Vero cells assessed as inhibition of virus induced cytopathicity after 2 to 4 days by MTS assay; type: functional, organism-based; conditions: Mammalian orthoreovirus 1, Vero
Sindbis virus = experiment: Antiviral activity against Sindbis virus infected in african green monkey Vero cells assessed as inhibition of virus induced cytopathicity after 2 to 4 days by MTS assay; type: functional, organism-based
Coxsackievirus B4 [20] = experiment: Antiviral activity against Coxsackie virus B4 infected in african green monkey Vero cells assessed as inhibition of virus induced cytopathicity after 2 to 4 days by MTS assay; type: functional, organism-based; conditions: Enterovirus B
Punta Toro virus = experiment: Antiviral activity against Punta Toro virus infected in african green monkey Vero cells assessed as inhibition of virus induced cytopathicity after 2 to 4 days by MTS assay; type: functional, organism-based

Row | Structure (SMILES) | MBC (Staphylococcus aureus) [µg/mL] | MBC (Bacillus subtilis) [µg/mL] | MBC (Escherichia coli) [µg/mL] | MFC (Candida albicans) [µg/mL] | MFC (Aspergillus niger) [µg/mL] | CC50 [1] [µg/mL] | EC50 (Felid alphaherpesvirus 1) [µg/mL] | EC50 (Feline coronavirus) [µg/mL] | MCC [2] [µg/mL] | EC50 (Human alphaherpesvirus 1 [3]) [µg/mL] | EC50 (Human alphaherpesvirus 2) [µg/mL] | EC50 (Vaccinia virus) [µg/mL] | EC50 [4] [µg/mL] | EC50 (Human alphaherpesvirus 1 [5]) [µg/mL] | CC50 (HeLa) [µg/mL] | MCC [6] [µg/mL] | EC50 [7] [µg/mL] | EC50 [8] [µg/mL] | EC50 (Coxsackievirus B4 [9]) [µg/mL] | EC50 (Coxsackievirus B4 [10]) [µg/mL] | other results
1 | C/C=C/C(=O)n1c(-c2ccc(S(=O)(=O)O)cc2)nc2ccccc21 | 12.5 (≈ 36.5 µM) | 50 (≈ 146 µM) | 12.5 (≈ 36.5 µM) | > 50 | > 50 | > 100 | > 100 | > 100 | > 100 | > 100 | > 100 | > 100 | > 100 | > 100 | > 100 | > 100 | > 100 | > 100 | > 100 | > 100 | EC50 [11]: > 100 µg/mL; EC50 [12]: > 100 µg/mL; CC50 (MDCK): > 100 µg/mL; MCC [13]: > 100 µg/mL; EC50 (Influenza A virus [14]): > 100 µg/mL; EC50 (Influenza A virus [15]): > 100 µg/mL; EC50 (Influenza B virus [16]): > 100 µg/mL; EC50 (Influenza B virus [17]): > 100 µg/mL; MCC [18]: > 100 µg/mL; EC50 (Human respirovirus 3): > 100 µg/mL; EC50 [19]: > 100 µg/mL; EC50 (Sindbis virus): > 100 µg/mL; EC50 (Coxsackievirus B4 [20]): > 100 µg/mL; EC50 (Punta Toro virus): > 100 µg/mL
2 | CCCCCCCC/C=C/CCCCCCCC(=O)n1c(-c2ccc(S(=O)(=O)O)cc2)nc2ccccc21 | 12.5 (≈ 23.2 µM) | 50 (≈ 92.8 µM) | 3.12 (≈ 5.79 µM) | 50 (≈ 92.8 µM) | > 50 | > 100 | > 100 | > 100 | > 100 | > 100 | > 100 | > 100 | > 100 | > 100 | > 100 | > 100 | > 100 | > 100 | > 100 | > 100 | EC50 [11]: > 100 µg/mL; EC50 [12]: > 100 µg/mL; CC50 (MDCK): > 100 µg/mL; MCC [13]: > 100 µg/mL; EC50 (Influenza A virus [14]): > 100 µg/mL; EC50 (Influenza A virus [15]): > 100 µg/mL; EC50 (Influenza B virus [16]): > 100 µg/mL; EC50 (Influenza B virus [17]): > 100 µg/mL; MCC [18]: > 100 µg/mL; EC50 (Human respirovirus 3): > 100 µg/mL; EC50 [19]: > 100 µg/mL; EC50 (Sindbis virus): > 100 µg/mL; EC50 (Coxsackievirus B4 [20]): > 100 µg/mL; EC50 (Punta Toro virus): > 100 µg/mL
3 | O=C(c1ccc([N+](=O)[O-])cc1)n1c(-c2ccc(S(=O)(=O)O)cc2)nc2ccccc21 | 50 (≈ 118 µM) | 50 (≈ 118 µM) | 1.56 (≈ 3.68 µM) | 25 (≈ 59 µM) | > 50 | > 100 | > 100 | > 100 | > 100 | > 100 | > 100 | > 100 | > 100 | > 100 | > 100 | > 100 | > 100 | > 100 | > 100 | > 100 | EC50 [11]: > 100 µg/mL; EC50 [12]: > 100 µg/mL; CC50 (MDCK): > 100 µg/mL; MCC [13]: > 100 µg/mL; EC50 (Influenza A virus [14]): > 100 µg/mL; EC50 (Influenza A virus [15]): > 100 µg/mL; EC50 (Influenza B virus [16]): > 100 µg/mL; EC50 (Influenza B virus [17]): > 100 µg/mL; MCC [18]: > 100 µg/mL; EC50 (Human respirovirus 3): > 100 µg/mL; EC50 [19]: > 100 µg/mL; EC50 (Sindbis virus): > 100 µg/mL; EC50 (Coxsackievirus B4 [20]): > 100 µg/mL; EC50 (Punta Toro virus): > 100 µg/mL
4 | Cc1ccc(S(=O)(=O)n2c(-c3ccc(S(=O)(=O)O)cc3)nc3ccccc32)cc1 | 6.25 (≈ 14.6 µM) | 12.5 (≈ 29.2 µM) | 12.5 (≈ 29.2 µM) | 50 (≈ 117 µM) | > 50 | > 100 | > 100 | > 100 | > 100 | > 100 | > 100 | > 100 | > 100 | > 100 | > 100 | > 100 | > 100 | > 100 | > 100 | > 100 | EC50 [11]: > 100 µg/mL; EC50 [12]: > 100 µg/mL; CC50 (MDCK): > 100 µg/mL; MCC [13]: > 100 µg/mL; EC50 (Influenza A virus [14]): > 100 µg/mL; EC50 (Influenza A virus [15]): > 100 µg/mL; EC50 (Influenza B virus [16]): > 100 µg/mL; EC50 (Influenza B virus [17]): > 100 µg/mL; MCC [18]: > 100 µg/mL; EC50 (Human respirovirus 3): > 100 µg/mL; EC50 [19]: 100 µg/mL (≈ 233 µM); EC50 (Sindbis virus): > 250 µg/mL; EC50 (Coxsackievirus B4 [20]): > 100 µg/mL; EC50 (Punta Toro virus): > 100 µg/mL
5 | CCCCCCCCCCCCCCCC(=O)n1c(-c2ccc(S(=O)(=O)O)cc2)nc2ccccc21 | 6.25 (≈ 12.2 µM) | 12.5 (≈ 24.4 µM) | 12.5 (≈ 24.4 µM) | > 50 | > 50 | > 100 | > 100 | > 100 | > 100 | > 100 | > 100 | > 100 | > 100 | > 100 | > 100 | > 100 | > 100 | > 100 | > 100 | > 100 | EC50 [11]: > 100 µg/mL; EC50 [12]: > 100 µg/mL; CC50 (MDCK): > 100 µg/mL; MCC [13]: > 100 µg/mL; EC50 (Influenza A virus [14]): > 100 µg/mL; EC50 (Influenza A virus [15]): > 100 µg/mL; EC50 (Influenza B virus [16]): > 100 µg/mL; EC50 (Influenza B virus [17]): > 100 µg/mL; MCC [18]: > 100 µg/mL; EC50 (Human respirovirus 3): > 100 µg/mL; EC50 [19]: > 100 µg/mL; EC50 (Sindbis virus): > 100 µg/mL; EC50 (Coxsackievirus B4 [20]): > 100 µg/mL; EC50 (Punta Toro virus): > 100 µg/mL
